From ChEMBL document CHEMBL1212767, “In vitro and in vivo activities of 1-hydroxy-2-alkyl-4(1H)quinolone derivatives against Toxoplasma gondii” (Antimicrob Agents Chemother, 2010)
The source made the active and inactive calls. No cut-off for these calls is given here.

Tests used:
Toxoplasma gondii [1] = experiment: Antimicrobial activity against GFP-expressing Toxoplasma gondii type 1 RH strain ip infected in NMRI mouse assessed as decrease in infected peritoneal cells in peritoneal cavity lavage at 32 mg/kg, ip administered 3 days postinfection for 5 days; format: functional, organism-based; design: dose 32 mg/kg
Summary of the method: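 Female NMRI mice infected i.p. with GFP-expressing RH tachyzoites. From day 3 post-infection, drug was given i.p. at 32 mg/kg/day for 5 days. Vehicle was ethanol-DMSO (1:1), sonicated at 70°C, then diluted with an equal volume of PBS. Vehicle-treated mice served as controls. On day 8, peritoneal lavage cells were fixed in 3.7% formaldehyde, and the percentage of GFP-infected cells was measured by flow cytometry. Data pooled from three experiments.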

Toxoplasma gondii [2] = experiment: Antimicrobial activity against GFP-expressing Toxoplasma gondii type 1 RH strain ip infected in NMRI mouse assessed as decrease in parasite DNA level in liver at 32 mg/kg, ip administered 3 days postinfection for 5 days by quantitative PCR analysis; format: functional, organism-based; design: dose 32 mg/kg
Summary of the method: (§1)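 Same i.p.-infected NMRI model and dosing regimen; liver and lung collected on day 8. Parasite DNA was quantified by qPCR targeting the T. gondii cryptic gene, using 250 ng total DNA, 2 mM MgCl2, 1 μM each primer and 0.2 μM each hybridization probe. Cycling: 50 cycles of 95°C, 52°C and 72°C. Standard curve of 250 to 2.5 pg parasite DNA run each time; crossing points by second-derivative method.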

Toxoplasma gondii [3] = experiment: Antimicrobial activity against Toxoplasma gondii type 2 ME49 strain orally infected in ip dosed IRF-8 deficient mouse brain assessed as decrease in Toxoplasma DNA level measured per 250 ng total DNA administered for 5 days after 3 days post 28 day 400 mg/dl sulfadiazine dosing by quantitative PCR analysis (Rbv = 134 +/- 226.1 pg DNA); format: functional
Summary of the method: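 Chronic model: mice infected with ME49; sulfadiazine 400 mg/dl given from day 2 for 28 days to allow cyst formation. Three days after withdrawal, mice received drug daily for 5 days, in groups of four, repeated three times. On day 39, brain parasite load was measured by qPCR as pg T. gondii DNA per 250 ng total DNA.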

Toxoplasma gondii [4] = experiment: Antimicrobial activity against GFP-expressing Toxoplasma gondii type 1 RH strain ip infected in NMRI mouse assessed as decrease in parasite DNA level in lungs at 32 mg/kg, ip administered 3 days postinfection for 5 days by quantitative PCR analysis; format: functional, organism-based; design: dose 32 mg/kg; summary of the method: as §1
Toxoplasma gondii [5] = experiment: Antimicrobial activity against Toxoplasma gondii type 2 ME49 strain orally infected in ip dosed IRF-8 deficient mouse brain assessed as decrease in inflammatory foci administered for 5 days after 3 days post 28 day 400 mg/dl sulfadiazine dosing […]; format: functional, organism-based
Summary of the method: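 Same ME49 chronic model: sulfadiazine 400 mg/dl for 28 days, then daily drug for 5 days starting 3 days after withdrawal, four mice per group, repeated three times. Brain inflammatory foci were graded as mean inflammatory scores using a previously described scoring method.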

Toxoplasma gondii [6] = experiment: Antimicrobial activity against Toxoplasma gondii type 1 RH strain infected in human foreskin fibroblasts monolayer assessed as inhibition of parasite replication after 24 hrs by phase-contrast microscopy; format: functional, organism-based
Toxoplasma gondii [7] = experiment: Antimicrobial activity against Toxoplasma gondii type 1 RH strain infected in human foreskin fibroblasts monolayer assessed as inhibition of parasite replication at 1 uM after 24 hrs by phase-contrast microscopy; format: functional
Summary of the method: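 Confluent human foreskin fibroblast monolayers infected with RH tachyzoites, then exposed to compound (top concentration 1 μM) or DMSO control for 24 h. Read-out was the average number of parasites per vacuole-type count, relative to control.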

| Structure (SMILES) | Activity (Toxoplasma gondii [1]) | Activity (Toxoplasma gondii [2]) | Activity (Toxoplasma gondii [3]) [pg] | Activity (Toxoplasma gondii [4]) | Activity (Toxoplasma gondii [5]) | IC50 (Toxoplasma gondii [6]) [pM] | inhibition (Toxoplasma gondii [6]) | inhibition at 1 µM (Toxoplasma gondii [7]) [%] |
| --- | --- | --- | --- | --- | --- | --- | --- | --- |
| CCCCCCCCCCCCc1c(C)n(O)c2ccccc2c1=O | Active | Active | 6.7 | Active | Active | 800 |  |  |
| O=C1C(O)=C([C@H]2CC[C@H](c3ccc(Cl)cc3)CC2)C(=O)c2ccccc21 [ATOVAQUONE] |  | Active | 0.8 | Active | Active |  |  |  |
| CCCCCCCCCCCCc1cc(=O)c2cc(OCCN(C)C)ccc2n1O |  |  |  |  |  |  | inactive |  |
| CCCCCCCCCCCCc1c(C)n(O)c2ccc(OCCN(C)C)cc2c1=O |  |  |  |  |  |  |  | 38 |
| CCCCCCCCCCCCc1cc(=O)c2ccccc2n1O | Active | Active |  |  |  | 4200 |  |  |
| CCCCCCCCCCCCc1c(C)c(=O)c2ccccc2n1O [COMPOUND A] | Active | Active |  |  | Active | 400 |  |  |
